In ChEMBL document CHEMBL1131080, “Structure-based design and synthesis of high affinity tripeptide ligands of the Grb2-SH2 domain” (J Med Chem, 1998) one finds IC50 data, which are given here for 7 compounds.

Experiment [1] concerns the target T1, Growth factor receptor-bound protein 2 (Homo sapiens, UniProt P62993). Briefly: Inhibition of Grb2-SH2 domain binding to phospho-EGF receptor intracellular C-terminal domain. In kind it is biochemical. In short, it runs like this:
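Phosphorylated MBP-EGFR C-terminal domain (residues 976–1210, expressed in E. coli) is immobilized on plates and incubated with GST/Grb2-SH2 in the presence of phosphopeptide or buffer. Bound SH2 is detected with rabbit anti-GST and HRP anti-rabbit antibody, using TMB substrate read at 655 nm. Inhibition is the % absorbance reduction versus no inhibitor; IC50 comes from nonlinear regression.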

Experiment [2] is described as follows: Inhibition of p85 SH2 domain binding to biotinylated phosphopeptide. In short, it runs like this:
(§1)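 Competition ELISA. Biotinylated phosphopeptide (10 ng/mL in 50 mM Tris, pH 7.5) is captured overnight at 4 °C on streptavidin-coated plates. Wells then receive GST-SH2 fusion (Grb2 3.2 ng/mL, Lck 3.2 ng/mL, p85 N-terminal 0.7 ng/mL) with varying unlabeled peptide or buffer, in TBS/0.1% Tween. Detection is rabbit anti-GST, then peroxidase anti-rabbit IgG with TMB. IC50 comes from nonlinear regression of % absorbance reduction.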

The target in experiment [3] is Tyrosine-protein kinase Lck (Homo sapiens, UniProt P06239). Briefly: Inhibition of p56lck SH2 domain binding to biotinylated phosphopeptide. In short, it runs like this:
as §1

The target of experiment [4] is T1, Growth factor receptor-bound protein 2. Briefly: Inhibition of Grb2 SH2 domain binding to biotinylated phosphopeptide. In short, it runs like this:
as §1

Structures are written as SMILES.

T1 sequence (P62993 whole entry, the tested form may be a part): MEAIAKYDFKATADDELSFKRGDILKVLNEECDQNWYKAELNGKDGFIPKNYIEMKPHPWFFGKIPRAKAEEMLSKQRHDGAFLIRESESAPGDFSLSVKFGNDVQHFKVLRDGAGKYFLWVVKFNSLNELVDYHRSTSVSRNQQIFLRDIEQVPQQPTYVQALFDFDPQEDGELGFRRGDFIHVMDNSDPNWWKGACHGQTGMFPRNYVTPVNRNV
Chain of Tyrosine-protein kinase Lck (P06239 whole entry, the tested form may be a part): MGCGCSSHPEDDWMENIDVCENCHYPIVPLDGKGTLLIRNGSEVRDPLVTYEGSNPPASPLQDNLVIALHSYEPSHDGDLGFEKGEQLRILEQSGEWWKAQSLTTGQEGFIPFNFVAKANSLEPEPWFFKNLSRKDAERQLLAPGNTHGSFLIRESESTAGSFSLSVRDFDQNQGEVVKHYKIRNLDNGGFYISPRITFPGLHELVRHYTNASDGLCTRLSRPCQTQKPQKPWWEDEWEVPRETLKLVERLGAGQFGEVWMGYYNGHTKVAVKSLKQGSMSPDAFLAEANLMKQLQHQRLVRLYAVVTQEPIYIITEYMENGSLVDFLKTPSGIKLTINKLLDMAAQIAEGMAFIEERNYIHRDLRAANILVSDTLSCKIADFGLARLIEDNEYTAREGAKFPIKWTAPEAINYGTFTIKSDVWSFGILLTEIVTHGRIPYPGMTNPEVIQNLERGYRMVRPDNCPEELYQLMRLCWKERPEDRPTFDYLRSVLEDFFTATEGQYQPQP

As usually defined, the IC50 is the point on the concentration scale where inhibition reaches its midpoint. A lower IC50 goes with inhibition by little substance. Compound `CC[C@H](C)[C@H](NC(=O)[C@@H](N)Cc1ccc(OP(=O)(OC(C)=O)OC(C)=O)cc1)C(=O)N[C@@H](CC(=O)NCCCc1ccc(Cl)cc1Cl)C(=O)O` registered an IC50 in experiment [1] of 1500 nM. Take `CC[C@H](C)[C@H](NC(=O)[C@@H](N)Cc1ccc(OP(=O)(OC(C)=O)OC(C)=O)cc1)C(=O)N[C@@H](CC(=O)NCCCc1cccc2ccccc12)C(=O)O`: the IC50 in experiment [2] was greater than 10000 nM; in experiment [1], 330 nM; in experiment [3] it was greater than 10000 nM; in experiment [4] it was 580 nM. In the case of `CC[C@H](C)[C@H](NC(=O)[C@@H](N)Cc1ccc(OP(=O)(OC(C)=O)OC(C)=O)cc1)C(=O)N[C@@H](CC(=O)NCCCc1ccccc1)C(=O)O`, the IC50 in experiment [1] is 2300 nM. As to `CC[C@H](C)[C@H](NC(=O)[C@@H](N)Cc1ccc(OP(=O)(OC(C)=O)OC(C)=O)cc1)C(=O)N[C@@H](CC(=O)NCC(C)C)C(=O)O`, in experiment [1], the 50% inhibitory concentration (IC50) came out at 3200 nM. Still for that read-out and setting: with `CC[C@H](C)[C@H](NC(=O)[C@@H](N)Cc1ccc(OP(=O)(OC(C)=O)OC(C)=O)cc1)C(=O)N[C@@H](CC(=O)NCCC(C)C)C(=O)O` the figure was 3100 nM; with `CC[C@H](C)[C@H](NC(=O)[C@@H](N)Cc1ccc(OP(=O)(OC(C)=O)OC(C)=O)cc1)C(=O)N[C@@H](CC(N)=O)C(=O)O`, 8900 nM. Same read-out and setting: with `CCCCC(CC)CNC(=O)C[C@H](NC(=O)[C@@H](NC(=O)[C@@H](N)Cc1ccc(OP(=O)(OC(C)=O)OC(C)=O)cc1)[C@@H](C)CC)C(=O)O` (stereo not given in full) the figure was 1600 nM.
